Active and inactive are the calls of the source. The rule behind the calls is not given here.
How the values were obtained:
NCI-H460 [1] = assay: Antiproliferative activity against human NCI-H460 cells assessed as reduction in cell viability after 24 hrs by MTT assay; assay type: functional, cell-based; conditions: NCI-H460, 24 h
In short: (§1)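 3000 cells/well incubated in triplicate with serial concentrations of compound for 24, 48 or 72 h at 37 °C. MTT (5.0 mg/mL solution) added 3 h before the end. Formazan dissolved in DMSO, absorbance read at 570 and 630 nm. Viability normalised to vehicle control. IC50 from non-linear regression (variable slope), mean ± SD of triplicates.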

NCI-H460 [2] = assay: Antiproliferative activity against human NCI-H460 cells assessed as reduction in cell viability after 72 hrs by MTT assay; assay type: functional, cell-based; conditions: NCI-H460, 72 h; in short: as §1
HepG2 = assay: Antiproliferative activity against human HepG2 cells assessed as reduction in cell viability after 72 hrs by MTT assay; assay type: functional, cell-based; conditions: HepG2, 72 h; in short: as §1
MEF = assay: Cytotoxicity against mouse MEF at 1 to 10 uM after 48 hrs by MTT assay; assay type: cell-based
In short: (§2)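 Cells (HCT116, nHDF in serum-free fibroblast medium with growth kit, or MEFs) exposed to increasing compound concentrations for 48 h at 37 °C. Viability read by MTT: 3000 cells/well, triplicate, MTT 3 h before end, formazan in DMSO, absorbance 570/630 nm. Mean ± SD.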

HCT-116 [3] = assay: Cytotoxicity against human HCT116 cells assessed as reduction in cell viability after 48 hrs MTT assay; assay type: functional, cell-based; in short: as §2
HCT-116 [4] = assay: Induction of cell cycle arrest in human HCT116 cells assessed as accumulation at S phase at 5 uM after 12 hrs by propidium iodide staining-based flow cytometry (reference value: 55%); assay type: functional
HCT-116 [5] = assay: Induction of cell cycle arrest in human HCT116 cells assessed as accumulation at S phase at 5 uM after 24 hrs by propidium iodide staining-based flow cytometry (reference value: 48%); assay type: functional
HCT-116 [6] = assay: Effect on cell cycle in human HCT116 cells assessed as inhibition of cyclin B1 expression at 1 to 10 uM after 24 hrs by Western blot method; assay type: functional, cell-based
In short: (§3)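 CRC cells treated at indicated doses for 24 h. Whole-cell lysates made in RIPA buffer with protease and phosphatase inhibitors and cleared at 15,000 rpm for 10 min. Resolved on 4-12% gels, transferred to PVDF, probed for cell-cycle proteins, detected by ECL. Membranes stripped for sequential probing.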

HCT-116 [7] = assay: Effect on cell cycle in human HCT116 cells assessed as inhibition of cyclin E1 expression at 1 to 10 uM after 24 hrs by Western blot method; assay type: functional, cell-based; in short: as §3
HCT-116 [8] = assay: Induction of apoptosis in human HCT116 cells assessed as live cells at 2.5 uM after 24 hrs by annexin V/7-ADD staining-based flow cytometry (reference value: 90.05%); assay type: functional
HCT-116 [9] = assay: Induction of apoptosis in human HCT116 cells assessed as early apoptotic cells at 2.5 uM after 24 hrs by annexin V/7-ADD staining-based flow cytometry (reference value: 5.20%); assay type: functional
HCT-116 [10] = assay: Induction of apoptosis in human HCT116 cells assessed as late apoptotic cells at 5 uM after 24 hrs by annexin V/7-ADD staining-based flow cytometry (reference value: 1.65%); assay type: functional
HCT-116 [11] = assay: Induction of apoptosis in human HCT116 cells assessed as early apoptotic cells at 5 uM after 24 hrs by annexin V/7-ADD staining-based flow cytometry (reference value: 5.20%); assay type: functional
HCT-116 [12] = assay: Induction of apoptosis in human HCT116 cells assessed as dead cells at 10 uM after 24 hrs by annexin V/7-ADD staining-based flow cytometry (reference value: 3.10%); assay type: functional
HCT-116 [13] = assay: Induction of apoptosis in human HCT116 cells assessed as live cells at 10 uM after 24 hrs by annexin V/7-ADD staining-based flow cytometry (reference value: 90.05%); assay type: functional
HCT-116 [14] = assay: Induction of apoptosis in human HCT116 cells assessed as dead cells at 2.5 uM after 24 hrs by 7-ADD and caspase 3/7 activity-based flow cytometry (reference value: 3.25%); assay type: functional
HCT-116 [15] = assay: Induction of apoptosis in human HCT116 cells assessed as live cells at 2.5 uM after 24 hrs by 7-ADD and caspase 3/7 activity-based flow cytometry (reference value: 92.60%); assay type: functional
HCT-116 [16] = assay: Induction of apoptosis in human HCT116 cells assessed as dead cells at 5 uM after 24 hrs by 7-ADD and caspase 3/7 activity-based flow cytometry (reference value: 3.25%); assay type: functional
HCT-116 [17] = assay: Induction of apoptosis in human HCT116 cells assessed as late apoptotic cells at 5 uM after 24 hrs by 7-ADD and caspase 3/7 activity-based flow cytometry (reference value: 1.70%); assay type: functional
HCT-116 [18] = assay: Induction of apoptosis in human HCT116 cells assessed as early apoptotic cells at 5 uM after 24 hrs by 7-ADD and caspase 3/7 activity-based flow cytometry (reference value: 2.45%); assay type: functional
HCT-116 [19] = assay: Induction of apoptosis in human HCT116 cells assessed as live cells at 10 uM after 24 hrs by 7-ADD and caspase 3/7 activity-based flow cytometry (reference value: 92.60%); assay type: functional
HCT-116 [20] = assay: Induction of apoptosis in human HCT116 cells assessed as cleaved PARP level at 1 to 10 uM after 24 hrs by Western blot method; assay type: functional, cell-based
In short: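 HCT116 lysates after 24 h treatment made in RIPA buffer with protease and phosphatase inhibitors. Resolved by SDS-PAGE (4-12%), transferred to PVDF, probed for PARP with β-actin as loading control, detected by ECL.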

HCT-116 [21] = assay: Induction of ROS generation in human HCT116 cells at 5 uM after 3 hrs by flow cytometry (reference value: 8.06%); assay type: functional
HCT-116 [22] = assay: Induction of ROS generation in human HCT116 cells at 5 uM after 24 hrs by flow cytometry (reference value: 12.42%); assay type: functional
UACC-903 [23] = assay: Potency index, ratio IC50 of selecoxib-1-GSH to IC50 of compound for human UACC-903 cells after 48 and 72 hrs; assay type: functional
HT-29 = assay: Antiproliferative activity against human HT-29 cells assessed as reduction in cell viability after 48 hrs by MTT assay; assay type: functional, cell-based; conditions: HT-29, 48 h; in short: as §1
[24] = Antiproliferative activity against human PANC1 cells assessed as reduction in cell viability after 24 hrs by MTT assay; assay type: functional, cell-based; conditions: PANC-1, 24 h; in short: as §1
[25] = Antiproliferative activity against human PANC1 cells assessed as reduction in cell viability after 48 hrs by MTT assay; assay type: functional, cell-based; conditions: PANC-1, 48 h; in short: as §1
UACC-903 [26] = assay: Antiproliferative activity against human UACC-903 cells assessed as reduction in cell viability after 48 hrs by MTT assay; assay type: functional, cell-based; conditions: UACC-903, 48 h; in short: as §1
RKO = assay: Antiproliferative activity against human RKO cells assessed as reduction in cell viability after 72 hrs by MTT assay; assay type: functional, cell-based; in short: as §1
[27] = Antiproliferative activity against human HCT116 cells assessed as reduction in cell viability after 24 hrs by MTT assay; assay type: functional, cell-based; conditions: HCT-116, 24 h; in short: as §1
[28] = Antiproliferative activity against human HCT116 cells assessed as reduction in cell viability after 48 hrs by MTT assay; assay type: functional, cell-based; conditions: HCT-116, 48 h; in short: as §1
[29] = Antiproliferative activity against human DU145 cells assessed as reduction in cell viability after 72 hrs by MTT assay; assay type: functional, cell-based; conditions: DU-145, 72 h; in short: as §1

SMILES: CC(=O)Oc1ccccc1C(=O)NCC[Se]C#N
- IC50 (NCI-H460 [1]): > 50000 nM
- IC50 (NCI-H460 [2]): 1300 nM
- IC50 (HepG2): 4300 nM
- Activity (MEF): Non-toxic
- Activity (HCT-116 [3]): Active
- Activity (HCT-116 [4]): 14%
- Activity (HCT-116 [5]): 13%
- inhibition (HCT-116 [6]): Active
- inhibition (HCT-116 [7]): Active
- Activity (HCT-116 [8]): 76.8%
- Activity (HCT-116 [9]): 13.65%
- Activity (HCT-116 [10]): 31.35%
- Activity (HCT-116 [11]): 36.15%
- Activity (HCT-116 [12]): 1.6%
- Activity (HCT-116 [13]): 14.45%
- Activity (HCT-116 [14]): 2.1%
- Activity (HCT-116 [15]): 60.4%
- Activity (HCT-116 [16]): 2.65%
- Activity (HCT-116 [17]): 32.8%
- Activity (HCT-116 [18]): 44%
- Activity (HCT-116 [19]): 13.25%
- Activity (HCT-116 [20]): Active
- Activity (HCT-116 [21]): 9.16%
- Activity (HCT-116 [22]): 66.42%
- Ratio IC50 (UACC-903 [23]): >=5
- IC50 (HT-29): 2100 nM
- IC50 [24]: 12100 nM
- IC50 [25]: 2100 nM
- IC50 (UACC-903 [26]): 4000 nM
- IC50 (RKO): 2900 nM
- IC50 [27]: 16200 nM
- IC50 [28]: 2500 nM
- IC50 [29]: 2900 nM

Reference: ChEMBL document CHEMBL3792386, “Design, Synthesis, and Biological Evaluation of Novel Selenium (Se-NSAID) Molecules as Anticancer Agents” (J Med Chem, 2016)
